Experimental data from ChEMBL document CHEMBL3865853, “Synthesis and Bioevaluation of 3,6-Diaryl-[1,2,4]triazolo[4,3-b] Pyridazines as Antitubulin Agents” (ACS Med Chem Lett, 2016).
The source made the active and inactive calls. The rule behind the calls is not given here.

Legend:
[1] = Cytotoxicity against human A549 cells assessed as reduction in cell viability after 24 hrs by MTT assay; assay type: functional, cell-based; settings: A549, 24 h
Outline: (§1)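 MTT viability assay on A549, HT-1080 and SGC-7901 cells; IC50 as concentration giving 50% inhibition; each experiment run in triplicate.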

[2] = Cytotoxicity against human HT1080 cells assessed as reduction in cell viability after 24 hrs by MTT assay; assay type: functional, cell-based; settings: HT-1080, 24 h; outline: as §1
[3] = Cytotoxicity against human SGC7901 cells assessed as reduction in cell viability after 24 hrs by MTT assay; assay type: functional, cell-based; settings: SGC-7901, 24 h; outline: as §1
[4] = Cell cycle arrest in human A549 cells assessed as accumulation in G2/M phase after 12 hrs by propidium iodide-staining based FACS analysis; assay type: functional
[5] = Cell cycle arrest in human A549 cells assessed as accumulation in G2/M phase at 0.016 uM by propidium iodide-staining based FACS analysis; assay type: functional; settings: TDE = time-dependent effect
[6] = tested on: A549; experiment: Inhibition of alpha-tubulin polymerization in human A549 cells assessed as destruction of tubulin network at 2 times IC50 after 12 hrs by DAPI/FITC-dual staining based fluorescence microscopic analysis; assay type: cell-based
Outline: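 Indirect immunofluorescence of microtubule network in cultured A549 cells after treatment at 2-fold IC50 concentrations; DMSO-treated cells as vehicle control.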

[7] = species: Sus scrofa; experiment: (§2) Inhibition of pig brain tubulin polymerization measured at 1 min intervals for 90 mins by spectrophotometric analysis
Outline: (§3)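 Purified tubulin incubated at room temperature with test agent (0.33–10 μM range used), paclitaxel 5.0 μM, or DMSO vehicle; polymerization followed, IC50 derived; mean ± SD of three experiments in triplicate.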

[8] = as §2; design: species or system Sus scrofa; outline: as §3
[9] = Cell cycle arrest in human A549 cells assessed as accumulation in G2/M phase at 0.018 uM by propidium iodide-staining based FACS analysis; assay type: functional

Work on `COc1cc(-c2nnc3ccc(-c4ccc(SC)cc4)nn23)cc(OC)c1OC` yielded an IC50 [1] of 0.28 µM, an IC50 [2] of 73 nM and an IC50 [3] of 98 nM.

For `COc1cc(-c2nnc3ccc(-c4ccc(C)cc4)nn23)cc(OC)c1OC`, the IC50 [1] was 0.023 µM, the IC50 [2] was 140 nM and the IC50 [3] was 16 nM.

With `COc1ccc(-c2ccc3nnc(-c4ccc(OC)c(OC)c4OC)n3n2)cc1N` the IC50 [1] was 2.62 µM, the IC50 [2] was 920 nM and the IC50 [3] was 910 nM.

In the case of `COc1cc(-c2nnc3ccc(-c4ccc(N)cc4)nn23)cc(OC)c1OC`, the IC50 [1] is reported as 2.35 µM, the IC50 [2] is reported as 1620 nM and the IC50 [3] is reported as 1230 nM.

`COc1cc(-c2nnc3ccc(-c4cccc(Cl)c4)nn23)cc(OC)c1OC` showed an IC50 [1] of 47.9 µM, an IC50 [2] of 60500 nM and an IC50 [3] of 63100 nM.

Compound `COc1ccc(-c2ccc3nnc(-c4cc(OC)c(OC)c(OC)c4)n3n2)cc1[N+](=O)[O-]` has an IC50 [1] of 4.57 µM, an IC50 [2] of 6850 nM and an IC50 [3] of 2280 nM.

For `COc1cc(-c2nnc3ccc(-c4ccc(Br)cc4)nn23)cc(OC)c1OC`, the IC50 [1] was 0.78 µM, the IC50 [2] was 150 nM and the IC50 [3] was 1280 nM.

With `COc1cc(-c2nnc3ccc(-c4cccc(Br)c4)nn23)cc(OC)c1OC` the IC50 [1] was 52.2 µM, the IC50 [2] was 54500 nM and the IC50 [3] was 59000 nM.

In the case of `COc1ccc(-c2ccc3nnc(-c4ccc(OC)c(OC)c4OC)n3n2)cc1`, the IC50 [1] is reported as 6.98 µM, the IC50 [2] is reported as 5570 nM and the IC50 [3] is reported as 420 nM.

`COc1cc(-c2nnc3ccc(-c4ccc(C(F)(F)F)cc4)nn23)cc(OC)c1OC` showed an IC50 [1] of 10.4 µM, an IC50 [2] of 1860 nM and an IC50 [3] of 2210 nM.

`COc1ccc(-c2ccc3nnc(-c4ccc(OC)c(OC)c4OC)n3n2)cc1[N+](=O)[O-]` gave an IC50 [1] of 11.4 µM, an IC50 [2] of 18200 nM and an IC50 [3] of 9140 nM.

Compound `COc1cc(-c2nnc3ccc(-c4ccc([N+](=O)[O-])cc4)nn23)cc(OC)c1OC` has an IC50 [1] of 3.85 µM, an IC50 [2] of 4940 nM and an IC50 [3] of 2380 nM.

With `COc1ccc(-c2ccc3nnc(-c4cc(OC)c(OC)c(OC)c4)n3n2)cc1N` the Activity [4] was “Dose-dependent effect”, the Activity [5] was “Tde” and the IC50 [1] was 0.008 µM. The IC50 [2] was 12 nM, the inhibition [6] was “Active” and the IC50 [3] was 14 nM. The inhibition [7] was “Dose-dependent effect” and the IC50 [8] was 1800 nM.

For `COc1ccc(/C=C\c2cc(OC)c(OC)c(OC)c2)cc1O` [COMBRETASTATIN A4], the IC50 [1] was 0.009 µM, the IC50 [2] was 9 nM and the inhibition [6] was “Active”. For the same compound, the IC50 [3] was 12 nM, the inhibition [7] was “Dose-dependent effect” and the Activity [9] was “Active”.

`COc1cc(-c2nnc3ccc(-c4ccc(Cl)cc4)nn23)cc(OC)c1OC` showed an IC50 [1] of 0.051 µM, an IC50 [2] of 450 nM and an IC50 [3] of 25 nM.

For `COc1ccc(-c2ccc3nnc(-c4cc(OC)c(OC)c(OC)c4)n3n2)cc1`, the IC50 [1] was 0.051 µM, the IC50 [2] was 17 nM and the IC50 [3] was 260 nM.

Work on `COc1cc(-c2nnc3ccc(-c4ccc(C#N)cc4)nn23)cc(OC)c1OC` yielded an IC50 [1] of 51.6 µM, an IC50 [2] of 33500 nM and an IC50 [3] of 30900 nM.

For `COc1ccc(-c2nnc3ccc(-c4ccc(C)cc4)nn23)c(OC)c1OC`, the IC50 [1] was 10.4 µM, the IC50 [2] was 170 nM and the IC50 [3] was 4530 nM.

In the case of `COc1cc(-c2nnc3ccc(-c4cccc(N)c4)nn23)cc(OC)c1OC`, the IC50 [1] is reported as 2.98 µM, the IC50 [2] is reported as 390 nM and the IC50 [3] is reported as 980 nM.

Work on `COc1cc(-c2nnc3ccc(-c4ccc(F)cc4)nn23)cc(OC)c1OC` yielded an IC50 [1] of 2.18 µM, an IC50 [2] of 21 nM and an IC50 [3] of 2020 nM.

`COc1ccc(-c2ccc3nnc(-c4cc(OC)c(OC)c(OC)c4)n3n2)cc1F` gave an IC50 [1] of 4.23 µM, an IC50 [2] of 1690 nM and an IC50 [3] of 4170 nM.

Compound `COc1cc(-c2nnc3ccc(-c4cccc([N+](=O)[O-])c4)nn23)cc(OC)c1OC` has an IC50 [1] of 90.5 µM, an IC50 [2] of 50000 nM and an IC50 [3] of 86400 nM.
